Measured values collected from several papers.
Each line is one published result; the experiments were not run side by side.
MAP2K6: Dual specificity mitogen-activated protein kinase kinase 6 (MAP2K6, Homo sapiens, UniProt P52564)

Structure (SMILES)	target	read-out	mode	technique	tested at	measurement	result
Cn1c2c(c3ccc(Cl)c(Cl)c31)C(C#N)C1(CCCC1)NC2=O (stereo not shown)	MAP2K6	thermal stability	–	DSF	10 µM	ΔTm	0 °C
CN(C)C(=O)Cn1cc(-c2nc([C@@](C)(c3ccc(-c4cnc(N)nc4)cc3)C3CC3)no2)cn1	MAP2K6	cell-free assay	–	competition with immobilised ligand	1 µM	remaining binding	100%
CCCOc1ccc(OC)c(F)c1C(=O)c1ccc(C(=O)N[C@@H]2CNC[C@H]2NC(=O)c2ccc3[nH]ncc3c2)cc1	MAP2K6	enzyme activity	inhibitor	–	10 µM	remaining activity	103%
Cc1ccc(C(=O)NCc2ccsc2)cc1C#Cc1cn(C(C)C)c2ncnc(N)c12	MAP2K6	enzyme activity	inhibitor	–	1 µM	activity vs control	86%
CC(C)(O)c1cncc(-c2nc3ccc(F)cc3n2C2CC2)c1	MAP2K6	cell-free assay	–	competition with immobilised ligand	1 µM	remaining binding	100%
Oc1cccc(-c2nc(N3CCOCC3)c3oc4ncccc4c3n2)c1	MAP2K6	enzyme activity	inhibitor	–	10 µM	remaining activity	107%
Cc1ccc(Nc2nccc(N(C)c3ccc4c(C)n(C)nc4c3)n2)cc1S(N)(=O)=O	MAP2K6	enzyme activity	inhibitor	–	0.3 µM	inhibition	-10%
CN(C)c1ncnc(-c2ccc3nc(Nc4cc(CN5CCN(C(=O)CC(F)(F)F)CC5)ccn4)[nH]c3c2)c1Cl	MAP2K6	cell-free assay	–	competition with immobilised ligand	1 µM	remaining binding	92%
CNCc1ccc(-c2cc(-c3nc(-c4ccc(S(=O)(=O)C(C)C)cc4)cnc3N)on2)cc1	MAP2K6	enzyme activity	inhibitor	–	0.4 µM	inhibition	15%
CCCCN(CCCC)C(=O)CN1C[C@@H](c2cc(OC)c3c(c2)OCO3)[C@H](C(=O)O)[C@H]1CC(C)(C)CCC	MAP2K6	cell-free assay	–	competition with immobilised ligand	1 µM	remaining binding	90.8%
Cn1c2c(c3ccc(Cl)c(Cl)c31)C(C#N)C(C)(C)NC2=O (stereo not shown)	MAP2K6	thermal stability	–	DSF	10 µM	ΔTm	0.2 °C
CCN(CC)c1ccc(C2=NNC(=O)CC2C)cc1[N+](=O)[O-] (stereo not shown)	MAP2K6	enzyme activity	inhibitor	–	10 µM	remaining activity	97%
Cc1ccc(NC(=O)c2ccc(CN3CCN(C)CC3)cc2)cc1Nc1nc(-c2cccnc2)cs1	MAP2K6	cell-free assay	–	–	0.5 µM	remaining signal	96.5%
CN1CC(Oc2cnc(C#N)cc2-c2ccn3nc(NC(=O)C4CC4)cc3c2)C1	MAP2K6	enzyme activity	inhibitor	–	1 µM	inhibition	21%
Cc1sc(C(=O)NC2COC2)cc1-n1cc(NC(=O)Nc2c(F)cccc2Cl)cn1	MAP2K6	enzyme activity	inhibitor	–	10 µM	remaining activity	86.4%
CN1CCC2(CC1)NC(=O)c1c(c3ccc(Cl)c(Cl)c3n1C)C2C#N (racemic)	MAP2K6	thermal stability	–	DSF	10 µM	ΔTm	0 °C
COc1cc(Nc2cnc(C#N)c(O[C@H](C)CN(C)C)n2)ncc1-c1cnn(C)c1	MAP2K6	enzyme activity	inhibitor	radiometric	1 µM	remaining activity	71%

Structure (SMILES)	target	read-out	mode	technique	tested at	measurement	result
Cn1c2c(Cl)c(Cl)ccc2c2cc[nH]c(=O)c21	MAP2K6	thermal stability	–	DSF	10 µM	ΔTm	0.2 °C
Nc1nc(Nc2ccc(S(N)(=O)=O)cc2)nn1C(=O)c1c(F)cccc1F	MAP2K6	cell-free assay	–	–	0.5 µM	remaining signal	90.5%
Cn1c2c(c3ccc(Cl)c(Cl)c31)C(C#N)C1(CCOCC1)NC2=O (stereo not shown)	MAP2K6	thermal stability	–	DSF	10 µM	ΔTm	0 °C
CCN(CC)CCNC(=O)c1c(C)[nH]c(/C=C2\C(=O)Nc3ccc(F)cc32)c1C	MAP2K6	cell-free assay	–	–	0.5 µM	remaining signal	75.9%
O=C(Nc1cnn(-c2csc(C(=O)NC3COC3)c2)c1)Nc1c(F)cccc1Cl	MAP2K6	enzyme activity	inhibitor	–	5 µM	remaining activity	94.4%
CC(C)(C)c1nc(-c2cccc(NS(=O)(=O)c3c(F)cccc3F)c2F)c(-c2ccnc(N)n2)s1	Dual specificity mitogen-activated protein kinase kinase 6 (MAP2K6, Homo sapiens, UniProt P52564, S207D/T211D)	enzyme activity	inhibitor	radiometric	1 µM	remaining activity	96%
Cc1cc(-n2nc(Cc3cc(F)cc(C(F)(F)F)c3)nc2C)ccc1C(N)=O	MAP2K6	cell-free assay	–	competition with immobilised ligand	1 µM	remaining binding	83%
Cc1ccc(NC(=O)c2ccc(C)c(C(F)(F)F)c2)cc1C#Cc1nn(C2CCC(O)CC2)c2ncnc(N)c12 (stereo not shown)	MAP2K6	cell-free assay	–	–	10 µM	remaining signal	43%
COc1cc2ncnc(Nc3ccc(Oc4ccccc4)cc3C)c2cc1OC	MAP2K6	enzyme activity	inhibitor	–	1 µM	inhibition	3%
Cc1c[nH]c2nccc(Oc3c(F)cc(Nc4cc(Cl)nc(N)n4)cc3F)c12	MAP2K6	cell-free assay	–	competition with immobilised ligand	0.1 µM	remaining binding	99%
O=C1NC(=O)c2cc(Nc3ccc(F)cc3)c(Nc3ccc(F)cc3)cc21	MAP2K6	cell-free assay	–	–	0.5 µM	remaining signal	110%
FC(F)c1nc2ccccc2n1-c1nc(N2CCOCC2)nc(N2CCOCC2)n1	MAP2K6	enzyme activity	inhibitor	–	10 µM	remaining activity	83%
Cn1cc(Cl)c2c(Oc3c(F)cc(Nc4cc(Cl)nc(N)n4)cc3F)ccnc21	MAP2K6	cell-free assay	–	competition with immobilised ligand	0.1 µM	remaining binding	100%
CNC(=O)c1cc(Oc2ccc(NC(=O)Nc3ccc(Cl)c(C(F)(F)F)c3)cc2)ccn1	MAP2K6	enzyme activity	inhibitor	–	10 µM	inhibition	99%
CNCc1ccccc1-c1csc([C@@H](C)Nc2nc(C)nc3cc(OC)c(OC)cc23)c1	MAP2K6	cell-free assay	–	competition with immobilised ligand	1 µM	remaining binding	86%
COc1cc2ncnc(Nc3ccc(F)c(Cl)c3)c2cc1OCCCN1CCOCC1	MAP2K6	cell-free assay	–	–	0.5 µM	remaining signal	90.1%
CN(C)C1CCN(CC#Cc2nn(C3CCCC3)c3nc(NCc4ccccc4)ncc23)C1 (stereo not shown)	MAP2K6	enzyme activity	inhibitor	FRET	1 µM	inhibition	6%
